Paper PMC3065194 (Biochemical and biophysical research communications, 2010)

Experiments:
integrin CD11b/CD18 = integrin CD11b/CD18 (Mus musculus, UniProt P05555+P11835); assay: Neutrophil adhesion assay; format: cell-based; details: WT B6 mouse neutrophils, Figure 3B
Procedure, shortened: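 Peritoneal neutrophils were isolated from thioglycollate-stimulated 8–10-week-old WT B6 mice and suspended in TBS with 0.5% gelatin in ligand-coated wells. Cells were incubated 10 min at 37°C with 5 μM test compound plus agonist, either Mn²⁺ (0.1 mM) or PMA (15 nM). Plates were inverted 30 min at room temperature to remove non-adherent cells. Adherent cells were counted by imaging microscopy, in triplicate wells.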

integrin CD11a/CD18 = details: related integrin CD11a/CD18; cited from earlier work

Chain of integrin CD11b/CD18 (P05555 17-1153): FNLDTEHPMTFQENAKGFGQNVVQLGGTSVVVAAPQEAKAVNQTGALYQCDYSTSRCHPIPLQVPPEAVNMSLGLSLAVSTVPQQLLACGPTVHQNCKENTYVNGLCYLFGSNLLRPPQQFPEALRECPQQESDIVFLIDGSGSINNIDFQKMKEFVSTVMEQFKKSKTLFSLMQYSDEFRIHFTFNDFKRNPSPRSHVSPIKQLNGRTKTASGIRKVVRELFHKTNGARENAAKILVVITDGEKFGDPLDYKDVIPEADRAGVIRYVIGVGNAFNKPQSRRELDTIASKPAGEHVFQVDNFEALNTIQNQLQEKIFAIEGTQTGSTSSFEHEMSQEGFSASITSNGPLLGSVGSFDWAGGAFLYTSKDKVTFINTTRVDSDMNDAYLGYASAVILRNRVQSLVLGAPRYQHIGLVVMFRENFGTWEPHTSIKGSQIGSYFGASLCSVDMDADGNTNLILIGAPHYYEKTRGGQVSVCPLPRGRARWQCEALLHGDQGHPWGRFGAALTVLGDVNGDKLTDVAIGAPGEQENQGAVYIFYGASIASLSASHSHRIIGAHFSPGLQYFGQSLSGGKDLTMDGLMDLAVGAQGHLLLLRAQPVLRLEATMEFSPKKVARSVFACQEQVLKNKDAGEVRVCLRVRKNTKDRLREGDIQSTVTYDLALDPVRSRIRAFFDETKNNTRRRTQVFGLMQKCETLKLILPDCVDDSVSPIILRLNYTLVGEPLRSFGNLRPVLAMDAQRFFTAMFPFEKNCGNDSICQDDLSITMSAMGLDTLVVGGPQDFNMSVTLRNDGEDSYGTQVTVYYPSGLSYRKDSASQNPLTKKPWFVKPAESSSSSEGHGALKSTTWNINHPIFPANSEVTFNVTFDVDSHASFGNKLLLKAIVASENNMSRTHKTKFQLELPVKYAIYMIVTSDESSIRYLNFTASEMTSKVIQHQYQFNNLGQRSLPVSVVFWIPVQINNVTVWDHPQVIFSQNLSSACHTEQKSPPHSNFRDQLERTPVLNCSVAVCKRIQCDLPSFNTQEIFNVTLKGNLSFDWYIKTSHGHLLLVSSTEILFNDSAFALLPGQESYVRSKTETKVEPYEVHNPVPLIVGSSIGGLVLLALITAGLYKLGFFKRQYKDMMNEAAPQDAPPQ
Chain of integrin CD11b/CD18 (P11835 24-771): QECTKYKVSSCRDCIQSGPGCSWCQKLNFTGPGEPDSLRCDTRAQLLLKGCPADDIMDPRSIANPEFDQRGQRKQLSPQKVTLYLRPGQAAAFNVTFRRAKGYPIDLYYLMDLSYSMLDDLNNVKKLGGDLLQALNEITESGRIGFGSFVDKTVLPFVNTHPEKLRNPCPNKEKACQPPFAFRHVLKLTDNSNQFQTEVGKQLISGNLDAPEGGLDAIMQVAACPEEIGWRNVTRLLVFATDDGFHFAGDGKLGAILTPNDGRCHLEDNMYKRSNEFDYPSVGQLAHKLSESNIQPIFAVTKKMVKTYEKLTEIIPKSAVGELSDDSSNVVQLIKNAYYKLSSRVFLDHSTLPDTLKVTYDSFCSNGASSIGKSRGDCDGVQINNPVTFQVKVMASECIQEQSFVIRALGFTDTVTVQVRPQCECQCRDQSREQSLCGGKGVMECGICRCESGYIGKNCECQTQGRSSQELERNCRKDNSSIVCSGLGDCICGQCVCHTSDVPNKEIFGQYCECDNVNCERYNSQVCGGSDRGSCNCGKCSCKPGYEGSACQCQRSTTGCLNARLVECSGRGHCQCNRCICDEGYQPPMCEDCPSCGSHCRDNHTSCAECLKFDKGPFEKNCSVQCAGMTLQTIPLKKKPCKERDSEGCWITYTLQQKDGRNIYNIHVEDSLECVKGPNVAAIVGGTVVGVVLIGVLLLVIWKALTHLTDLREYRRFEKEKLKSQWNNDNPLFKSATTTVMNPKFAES

Compound | neutrophil adhesion to Fg on integrin activation by agonist (integrin CD11b/CD18) | IC50 (integrin CD11a/CD18)
CCCCCCCCCCCCCC(=O)O[C@@H]1[C@@H](C)[C@@]2(O)[C@@H](C=C(CO)C[C@]3(O)C(=O)C(C)=C[C@@H]23)[C@@H]2C(C)(C)[C@]12OC(C)=O [PMA, phorbol 12-myristate 13-acetate] | dramatic increase | 
CC[C@H](C)C(=O)O[C@H]1C[C@@H](C)C=C2C=C[C@H](C)[C@H](CC[C@@H]3C[C@@H](O)CC(=O)O3)[C@H]21 [lovastatin] |  | 25 µM
